Measured values from ChEMBL document CHEMBL3525985, “Regiospecificity and stereospecificity of human UDP-glucuronosyltransferases in the glucuronidation of estriol, 16-epiestriol, 17-epiestriol, and 13-epiestradiol” (Drug Metab Dispos, 2013).

Legend:
Assay type in all cases: ADME
[1] = target: T1, UDP-glucuronosyltransferase 1A1 (Homo sapiens, UniProt P22309); assay: Drug metabolism assessed as recombinant human C-terminal His-tagged UGT1A1-mediated estriol-3-glucuronide formation at 200 uM after 15 to 60 mins by HPLC analysis in presence of UDPGA; conditions: recombinant enzyme
T1 sequence (P22309 whole entry): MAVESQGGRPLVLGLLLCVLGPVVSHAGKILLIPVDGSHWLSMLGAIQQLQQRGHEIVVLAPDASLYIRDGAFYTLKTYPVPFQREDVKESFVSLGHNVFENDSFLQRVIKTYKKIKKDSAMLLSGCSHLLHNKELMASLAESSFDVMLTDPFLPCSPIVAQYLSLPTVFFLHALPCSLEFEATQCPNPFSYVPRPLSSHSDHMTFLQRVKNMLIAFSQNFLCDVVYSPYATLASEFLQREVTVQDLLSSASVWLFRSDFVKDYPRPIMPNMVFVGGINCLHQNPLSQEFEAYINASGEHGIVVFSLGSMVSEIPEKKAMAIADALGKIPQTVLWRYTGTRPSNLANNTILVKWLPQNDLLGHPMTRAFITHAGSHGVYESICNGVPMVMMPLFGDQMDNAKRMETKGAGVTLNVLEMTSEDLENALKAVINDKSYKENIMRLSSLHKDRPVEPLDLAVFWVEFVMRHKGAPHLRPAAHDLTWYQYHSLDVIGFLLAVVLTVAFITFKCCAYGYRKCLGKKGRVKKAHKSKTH
How it was run: (§1)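 Screening at a single substrate concentration of 200 μM, in triplicate. The reaction used 5 or 50 µg of UGT-enriched insect cell membranes in 50 mM phosphate pH 7.4 with 10 mM MgCl₂ and 5 mM UDPGA, 10% final DMSO. Incubation was 15–60 min at 37°C. Perchloric acid stopped the reaction and supernatants were analysed by HPLC. Controls lacked UDPGA. Rates were normalized to relative UGT expression level.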

[2] = target: T2, UDP-glucuronosyltransferase 2B7 (Homo sapiens, UniProt P16662); assay: Drug metabolism assessed as recombinant human C-terminal His-tagged UGT2B7-mediated 13-epiestradiol-17-glucuronide formation at 200 uM after 15 to 60 mins by HPLC analysis in presence of UDPGA; conditions: recombinant enzyme; how it was run: as §1
T2 sequence (P16662 whole entry): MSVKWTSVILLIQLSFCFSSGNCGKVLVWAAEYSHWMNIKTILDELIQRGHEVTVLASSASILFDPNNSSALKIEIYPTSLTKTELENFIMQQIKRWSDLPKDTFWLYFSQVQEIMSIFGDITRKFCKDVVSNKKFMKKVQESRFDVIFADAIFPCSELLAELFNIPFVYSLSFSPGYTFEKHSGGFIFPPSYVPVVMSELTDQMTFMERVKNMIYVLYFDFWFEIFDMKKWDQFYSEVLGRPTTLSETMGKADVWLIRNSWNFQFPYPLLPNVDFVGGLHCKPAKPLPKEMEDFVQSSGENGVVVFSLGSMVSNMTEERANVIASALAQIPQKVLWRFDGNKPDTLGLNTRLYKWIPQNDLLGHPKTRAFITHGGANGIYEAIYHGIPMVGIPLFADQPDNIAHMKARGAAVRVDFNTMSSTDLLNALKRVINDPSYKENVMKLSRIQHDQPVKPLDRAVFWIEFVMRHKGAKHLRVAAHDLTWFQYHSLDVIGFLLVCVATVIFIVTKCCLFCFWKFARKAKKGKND

[3] = target: T3, UDP-glucuronosyltransferase 1A8 (Homo sapiens, UniProt Q9HAW9); assay: Drug metabolism assessed as recombinant human C-terminal His-tagged UGT1A8-mediated 16-epiestriol-3-glucuronide formation after 15 to 60 mins by Michaelis-Menten equation analysis in presence of UDPGA; conditions: recombinant enzyme
T3 sequence (Q9HAW9 whole entry): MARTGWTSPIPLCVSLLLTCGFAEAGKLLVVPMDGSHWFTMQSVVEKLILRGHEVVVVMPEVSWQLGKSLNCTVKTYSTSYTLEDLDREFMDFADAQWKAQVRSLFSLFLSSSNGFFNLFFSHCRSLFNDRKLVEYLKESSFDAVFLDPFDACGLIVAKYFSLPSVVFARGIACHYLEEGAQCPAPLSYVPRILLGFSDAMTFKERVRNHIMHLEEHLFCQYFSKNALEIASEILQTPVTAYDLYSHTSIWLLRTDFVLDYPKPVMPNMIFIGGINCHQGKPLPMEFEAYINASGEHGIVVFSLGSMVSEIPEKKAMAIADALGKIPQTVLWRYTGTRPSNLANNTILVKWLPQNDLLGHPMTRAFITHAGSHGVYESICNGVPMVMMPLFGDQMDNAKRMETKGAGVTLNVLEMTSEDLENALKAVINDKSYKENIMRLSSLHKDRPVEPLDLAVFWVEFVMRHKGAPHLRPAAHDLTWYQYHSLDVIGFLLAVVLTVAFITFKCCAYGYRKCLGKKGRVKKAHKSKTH

[4] = target: T4, UDP-glucuronosyltransferase 1A3 (Homo sapiens, UniProt P35503); assay: Drug metabolism assessed as recombinant human C-terminal His-tagged UGT1A3-mediated 16-epiestriol-16-glucuronide formation after 15 to 60 mins by Michaelis-Menten equation analysis in presence of UDPGA; conditions: recombinant enzyme
T4 sequence (P35503 whole entry): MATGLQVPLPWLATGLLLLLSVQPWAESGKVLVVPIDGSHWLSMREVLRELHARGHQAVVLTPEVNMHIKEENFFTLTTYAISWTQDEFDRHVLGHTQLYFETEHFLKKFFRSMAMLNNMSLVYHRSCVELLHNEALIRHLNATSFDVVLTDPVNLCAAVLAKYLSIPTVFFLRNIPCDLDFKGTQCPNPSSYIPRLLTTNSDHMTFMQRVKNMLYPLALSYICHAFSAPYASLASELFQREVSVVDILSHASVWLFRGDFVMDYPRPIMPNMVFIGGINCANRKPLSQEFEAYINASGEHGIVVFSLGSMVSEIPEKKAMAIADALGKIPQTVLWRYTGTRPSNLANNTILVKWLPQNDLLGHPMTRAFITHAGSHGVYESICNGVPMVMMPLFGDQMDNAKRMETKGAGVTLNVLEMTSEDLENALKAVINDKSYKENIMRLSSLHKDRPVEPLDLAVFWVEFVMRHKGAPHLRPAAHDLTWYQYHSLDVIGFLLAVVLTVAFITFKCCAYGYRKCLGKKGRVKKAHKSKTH

Liver microsome = assay: Drug metabolism in human liver microsomes assessed as 17-epiestriol-3-glucuronide formation after 15 to 60 mins by Michaelis-Menten equation analysis in presence of UDPGA
How it was run: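 Pooled human liver microsomes (30 donors), 0.5 or 10 µg, with alamethicin at 5% of total protein. Incubated with 50 mM phosphate pH 7.4, 10 mM MgCl₂, 5 mM UDPGA and 10% DMSO for 15–60 min at 37°C. Each glucuronide regioisomer quantified by HPLC, in triplicate, with substrate consumption at or below 10%.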

`C[C@]12CC[C@@H]3c4ccc(O)cc4CC[C@H]3[C@@H]1C[C@@H](O)[C@@H]2O` [ESTRIOL] was tested, and the Drug metabolism [1] was “metabolite_detected”.

For `C[C@@]12CC[C@@H]3c4ccc(O)cc4CC[C@H]3[C@@H]1CC[C@@H]2O`, the Drug metabolism [2] was “metabolite_detected”.

With `C[C@]12CC[C@@H]3c4ccc(O)cc4CC[C@H]3[C@@H]1C[C@H](O)[C@@H]2O` [EPIESTRIOL] the Drug metabolism [3] was 0.5 pmol/min/mg and the Drug metabolism [4] was 5 pmol/min/mg.

`C[C@]12CC[C@@H]3c4ccc(O)cc4CC[C@H]3[C@@H]1C[C@@H](O)[C@H]2O` showed a Km (Liver microsome) of 380 µM and a Vmax (Liver microsome) of 805 pmol/min/mg.
